How the values were obtained:
Kocuria rhizophila = assay: Antibacterial activity against Kocuria rhizophila ATCC9341 assessed as reduction in microbial growth after 20 hrs by liquid microculture method; assay type: functional; conditions: ATCC9341, 20 h
In short: (§1)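 Broth microdilution MIC: twofold serial dilutions of compound were made across the plate, with the solvent vehicle kept at 0.5% of the final culture volume. The inoculum came from a log-phase culture. Plates were incubated at 37 °C for 20 h and growth was read as absorbance at 650 nm, in triplicate. Kanamycin sulfate was the reference drug.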

Staphylococcus aureus = assay: Antibacterial activity against Staphylococcus aureus FDA209P JC-1 assessed as reduction in microbial growth after 20 hrs by liquid microculture method; assay type: functional; conditions: FDA209P JC-1, 20 h; in short: as §1
Escherichia coli = assay: Antibacterial activity against Escherichia coli NIHJ JC-2 assessed as reduction in microbial growth after 20 hrs by liquid microculture method; assay type: functional; conditions: NIHJ JC-2, 20 h; in short: as §1
[1] = tested on: Agrobacterium tumefaciens; assay: Antibacterial activity against Rhizobium radiobacter NBRC14554 assessed as reduction in microbial growth after 20 hrs by liquid microculture method; assay type: functional; conditions: NBRC14554, 20 h
In short: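 Broth microdilution MIC: twofold serial compound dilutions, vehicle at 0.5% of final volume, log-phase inoculum. Incubated at 37 °C for 20 h, with absorbance read at 650 nm in triplicate. Sulfamethoxazole was the reference drug.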

Tenacibaculum maritimum = assay: Antibacterial activity against Tenacibaculum maritimum NBRC16015 assessed as reduction in microbial growth after 20 hrs by liquid microculture method; assay type: functional; conditions: NBRC16015, 20 h
In short: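 Twofold serial-dilution microculture MIC: vehicle at 0.5% of final volume, log-phase inoculum, incubation at 24 °C. Growth was read as absorbance at 650 nm in triplicate. Sulfamethoxazole was the reference drug.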

Candida albicans = assay: Antifungal activity against Candida albicans NBRC0197 assessed as reduction in microbial growth after 20 hrs by liquid microculture method; assay type: functional; conditions: NBRC0197, 20 h
In short: (§2)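 Antifungal MIC by twofold serial dilution in microplates: vehicle at 0.5% of final volume, inoculum from a log-phase culture, incubation at 25 °C. Growth was read as absorbance at 650 nm in triplicate. Amphotericin B was the reference drug.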

[2] = tested on: Colletotrichum gloeosporioides; assay: Antifungal activity against Glomerella cingulata NBRC5907 assessed as reduction in microbial growth after 20 hrs by liquid microculture method; assay type: functional; conditions: NBRC5907, 20 h; in short: as §2
Trichophyton rubrum = assay: Antifungal activity against Trichophyton rubrum NBRC5467 assessed as reduction in microbial growth after 20 hrs by liquid microculture method; assay type: functional; conditions: NBRC5467, 20 h; in short: as §2
P388 = assay: Cytotoxicity against mouse P388 cells assessed as reduction in cell viability after 72 hrs by XTT assay; assay type: functional, cell-based; conditions: P388, 72 h
In short: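 P388 cells were grown in RPMI-1640 with L-glutamine, 10% FBS and 0.1 mg/mL gentamicin sulfate. They were seeded in 96-well round-bottom plates and exposed to compound in 200 μL cultures for 72 h at 37 °C under 5% CO2. Medium containing XTT (1 mg/mL) and PMS (40 μg/mL) was then added for 4 h, the medium was aspirated, and formazan was read at 450 nm. Growth inhibition was calculated per concentration, with doxorubicin as the reference.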

Row | SMILES | MIC (Kocuria rhizophila) | MIC (Staphylococcus aureus) | MIC (Escherichia coli) | MIC [1] | MIC (Tenacibaculum maritimum) | MIC (Candida albicans) | MIC [2] | MIC (Trichophyton rubrum) | IC50 (P388)
1 | CCCCCCCCCC(=O)c1c[nH]cn1 | 0.78 µg/mL | 1.56 µg/mL | > 100 µg/mL | > 100 µg/mL | 6.25 µg/mL | 12.5 µg/mL | 1.56 µg/mL | 1.56 µg/mL | 5.8 µM
2 | CCC(C)CCCCCCC(=O)c1c[nH]cn1 (racemic) | 0.78 µg/mL | 1.56 µg/mL | > 100 µg/mL | > 100 µg/mL | 3.12 µg/mL | 6.25 µg/mL | 1.56 µg/mL | 0.78 µg/mL | 5 µM
3 | CC(C)CCCCCCC(=O)c1c[nH]cn1 | 1.56 µg/mL | 3.12 µg/mL | > 100 µg/mL | > 100 µg/mL | 12.5 µg/mL | 6.25 µg/mL | 3.12 µg/mL | 3.12 µg/mL | 7 µM
